From ChEMBL document CHEMBL1833874, “Α-pyrones and diketopiperazine derivatives from the marine-derived actinomycete Nocardiopsis dassonvillei HR10-5” (J Nat Prod, 2011) come the findings set out here.

One assay concerns HL-60. As to the kind of experiment: Cytotoxicity against human HL60 cells after 72 hrs by MTT assay. The assay is classed as functional, cell-based. The settings on record: HL-60, 72 h. Put shortly:
(§1)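 HL-60 cells were assayed by MTT and A549 cells by SRB. Read-out is IC50, given in μM.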

Another assay concerns Bacillus subtilis. As to the kind of experiment: Antibacterial activity against Bacillus subtilis by agar dilution method. In kind it is functional. Summed up:
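Agar dilution, with the same panel also run against E. coli, A. aerogenes, P. aeruginosa, S. aureus and C. albicans. Read-out is the MIC, given in μM.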

A further assay has as its system A549. As to the kind of experiment: Cytotoxicity against human A549 cells after 24 hrs by SRB assay. The assay is classed as functional. Summed up:
as §1

The structures appear in SMILES notation. Converted amounts (≈) assume the structure as drawn.

Take `CC/C=C(\C)c1ccc(CC)c(=O)o1` [NOCAPYRONE E]: the IC50 in the assay with HL-60 was at least 100 µM; in the assay with A549, “>=100 uM”. Moreover, in the assay on Bacillus subtilis, it took 26 µM (≈ 5 µg/mL) to inhibit growth (MIC).
Regarding `OC[C@@H]1COC(c2ccccc2O)=N1` [NOCAZOLINE A], the IC50 is at least 100 µM with HL-60 and “>=100 uM” in the assay with A549.
For `COc1ccc(/C=c2/c(OC)n/c(=C\c3ccccc3)c(=O)n2C)cc1` [NOCAZINE B], in that order: at least 100 µM and “>=100 uM”.
Regarding `CCc1ccc(/C(C)=C/[C@H](C)O)oc1=O` [NOCAPYRONE G], the IC50 was at least 100 µM in the assay with HL-60 and “>=100 uM” in the assay on A549. The same molecule registered an MIC with Bacillus subtilis of 12 µM (≈ 2.5 µg/mL).
Take `COc1ccc(/C=C2/C(=O)N[C@@H](Cc3ccccc3)C(=O)N2C)cc1` [NOCAZINE C]: the IC50 with HL-60 is at least 100 µM; in the assay with A549, “>=100 uM”.
For the molecule `CC/C=C(\C)c1ccc(C)c(=O)o1` [NOCAPYRONE F], the IC50 in the assay on HL-60 is at least 100 µM; in the assay with A549, “>=100 uM”. Also, it took 14 µM (≈ 2.5 µg/mL) to inhibit growth in the assay with Bacillus subtilis (MIC).
Take `COc1ccc(/C=c2\nc(OC)/c(=C/c3ccc(OC)cc3)n(C)c2=O)cc1` [NOCAZINE A]: the IC50 with HL-60 was at least 100 µM; with A549, “>=100 uM”.
